# Data published in PubChem BioAssay AID488779 (The Scripps Research Institute Molecular Screening Center, 2010).
# Calls of active or inactive are those of the source.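 Rule for the calls: active = SF-1 luciferase reporter signal in cells inhibited by more than 25%; inactive = the rest.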
# Target: Steroidogenic factor 1 (Homo sapiens) (UniProt Q13285)
# Assay: nuclear receptor SF-1 transcriptional inhibitors – cell-based, luminescence, powder samples, single concentration, selectivity assay for LRH1 inverse agonist project, confirmation (AID 488779)
# Settings: HEK293T SF-1 5xSFRE luciferase reporter, 20 h; at 5 µM; stronger effect = higher value
# How it was run: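 Material: HEK293T cells with SF-1 and SFRE-luciferase reporter; Doses: single 5 µM compound dose; Timing: 20 h compound exposure after 24 h transfection and replating; Signal: luciferase luminescence; Replication: triplicates.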
# Chain of Steroidogenic factor 1 (Homo sapiens) (Q13285 whole entry, looked up): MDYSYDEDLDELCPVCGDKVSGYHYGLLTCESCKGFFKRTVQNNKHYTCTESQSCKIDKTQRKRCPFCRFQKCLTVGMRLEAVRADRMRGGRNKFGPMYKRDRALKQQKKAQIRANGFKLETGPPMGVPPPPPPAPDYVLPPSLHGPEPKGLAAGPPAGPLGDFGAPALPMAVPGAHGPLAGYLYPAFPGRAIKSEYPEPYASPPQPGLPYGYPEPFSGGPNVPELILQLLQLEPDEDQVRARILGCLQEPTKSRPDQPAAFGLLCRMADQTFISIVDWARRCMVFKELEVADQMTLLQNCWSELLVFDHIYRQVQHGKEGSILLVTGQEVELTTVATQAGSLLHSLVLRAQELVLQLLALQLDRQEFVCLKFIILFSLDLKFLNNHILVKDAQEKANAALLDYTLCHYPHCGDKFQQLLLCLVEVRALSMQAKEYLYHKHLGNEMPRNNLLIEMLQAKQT
row,inhibition,Compound
1,6% (inactive),COC(=O)C1CCN(c2cc(=O)n(C3CCCCC3)c(=O)[nH]2)CC1
2,0% (inactive),O=c1cc(N2CCOCC2)[nH]c(=O)n1C1CCCCC1
3,-13% (inactive),C=CCN1CCN(c2cc(=O)n(C3CCCCC3)c(=O)[nH]2)CC1
4,9% (inactive),O=c1cc(N2CCN(CCN3CCOCC3)CC2)[nH]c(=O)n1C1CCCCC1
5,1% (inactive),O=c1cc(N2CCN(c3nc(-c4ccccc4)ns3)CC2)[nH]c(=O)n1C1CCCCC1
6,5% (inactive),O=c1cc(N2CCN(c3cccc(Cl)c3)CC2)[nH]c(=O)n1C1CCCCC1
7,1% (inactive),O=c1cc(N2CCN(c3ccc(C(F)(F)F)cc3)CC2)[nH]c(=O)n1C1CCCCC1
8,23% (inactive),O=c1cc(N2CCCCC2)[nH]c(=O)n1C1CCCCC1
9,-1% (inactive),O=c1cc(N2CCN(c3cccc(C(F)(F)F)c3)CC2)[nH]c(=O)n1C1CCCCC1
10,10% (inactive),CCn1c(=O)cc(N2CCN(c3ccc(F)cc3)CC2)[nH]c1=O
11,-5% (inactive),CC1CCN(c2cc(=O)n(C3CCCCC3)c(=O)[nH]2)CC1
12,9% (inactive),O=c1cc(N2CCN(c3cccc(C(F)(F)F)n3)CC2)[nH]c(=O)n1C1CCCCC1
13,-112% (inactive),O=c1cc(N2CCN(c3cccc(F)c3)CC2)[nH]c(=O)n1C1CCCCC1
14,4% (inactive),N#CCn1c(N2CCN(c3cccc(C(F)(F)F)c3)CC2)cc(=O)n(C2CCCCC2)c1=O
15,-14% (inactive),O=c1cc(N2CCN(c3nccc4occc34)CC2)[nH]c(=O)n1C1CCCCC1
16,-19% (inactive),O=c1cc(N2CCN(c3ccccc3Cl)CC2)[nH]c(=O)n1C1CCCCC1
17,-83% (inactive),O=c1cc(N2CCN(c3cc(C(F)(F)F)ccn3)CC2)[nH]c(=O)n1C1CCCCC1
18,-23% (inactive),O=c1cc(N2CCN(c3cccc(Br)c3)CC2)[nH]c(=O)n1C1CCCCC1
19,-164% (inactive),C=CCn1c(=O)cc(N2CCN(c3cccc(C(F)(F)F)c3)CC2)[nH]c1=O
20,-8% (inactive),O=c1cc(N2CCN(C(c3ccccc3)c3ccccc3)CC2)[nH]c(=O)n1C1CCCCC1

row,inhibition,Compound
1,-3% (inactive),O=c1cc(N2CCN(c3cccc(C(F)(F)F)c3)CC2)[nH]c(=O)n1-c1ccccc1
2,5% (inactive),O=c1cc(N2CCN(c3ncccc3C(F)(F)F)CC2)[nH]c(=O)n1C1CCCCC1
3,30%,CCn1c(=O)cc(N2CCN(C(=O)c3ccco3)CC2)[nH]c1=O
4,-18% (inactive),O=c1cc(N2CCN(c3ccccc3)CC2)[nH]c(=O)n1Cc1ccc(F)cc1
5,24%,O=c1cc(N2CCN(Cc3ccc4c(c3)OCO4)CC2)[nH]c(=O)n1C1CCCCC1
6,3% (inactive),O=c1cc(N2CCN(c3cccc(C(F)(F)F)c3)CC2)n(Cc2ccccc2)c(=O)n1C1CCCCC1
7,-81% (inactive),CCn1c(=O)cc(N2CCN(c3cccc(C(F)(F)F)c3)CC2)[nH]c1=O
8,-12% (inactive),Cc1ccc(Cl)cc1N1CCN(c2cc(=O)n(C3CCCCC3)c(=O)[nH]2)CC1
9,-3% (inactive),O=c1cc(N2CCN(c3cccc(Cl)n3)CC2)[nH]c(=O)n1C1CCCCC1
10,-9% (inactive),O=c1cc(N2CCN(c3cc(Cl)cc(Cl)c3)CC2)[nH]c(=O)n1C1CCCCC1
11,27%,CCn1c(=O)cc(N2CCN(Cc3ccccc3)CC2)[nH]c1=O
12,1% (inactive),O=c1cc(N2CCN(c3cccc(C(F)(F)F)c3)CC2)[nH]c(=O)n1Cc1ccccc1
13,19% (inactive),CCOC(=O)N1CCN(c2cc(=O)n(C3CCCCC3)c(=O)[nH]2)CC1
14,0% (inactive),CC1CCN(c2cc(=O)n(Cc3ccc(F)cc3)c(=O)[nH]2)CC1
15,-49% (inactive),O=c1cc(N2CCN(c3ccc(F)cc3F)CC2)[nH]c(=O)n1C1CCCCC1
16,-2% (inactive),Cn1c(=O)cc(N2CCN(c3cccc(Cl)c3)CC2)[nH]c1=O
17,9% (inactive),O=c1cc(N2CCC(Cc3ccccc3)CC2)[nH]c(=O)n1C1CCCCC1
18,-7% (inactive),O=c1cc(N2CCN(c3ccccn3)CC2)[nH]c(=O)n1C1CCCCC1
19,-4% (inactive),Cc1cc(C)cc(N2CCN(c3cc(=O)n(C4CCCCC4)c(=O)[nH]3)CC2)c1
20,5% (inactive),CCN1CCN(c2cc(=O)n(C3CCCCC3)c(=O)[nH]2)CC1

row,inhibition,Compound
1,2% (inactive),O=c1cc(N2CCN(c3cccc(Cl)c3)CC2)[nH]c(=O)[nH]1
2,-24% (inactive),C=CCn1c(N2CCN(c3cccc(C(F)(F)F)c3)CC2)cc(=O)n(C2CCCCC2)c1=O
3,2% (inactive),O=C(c1ccccc1)N1CCN(c2cc(=O)n(C3CCCCC3)c(=O)[nH]2)CC1
4,-4% (inactive),O=c1cc(N2CCN(Cc3ccc(Cl)cc3)CC2)[nH]c(=O)n1C1CCCCC1
5,11% (inactive),O=c1cc(N2CCN(c3ccnc4cc(Cl)ccc34)CC2)[nH]c(=O)n1C1CCCCC1
6,7% (inactive),Cc1ccc(C)n1CCN1CCN(c2cc(=O)n(C3CCCCC3)c(=O)[nH]2)CC1
7,3% (inactive),O=c1cc(N2CCN(c3cccc(Cl)c3Cl)CC2)[nH]c(=O)n1C1CCCCC1
8,-2% (inactive),O=c1cc(N2CCN(c3ccc(F)cc3)CC2)[nH]c(=O)n1C1CCCCC1
9,6% (inactive),O=C(c1ccco1)N1CCN(c2cc(=O)n(C3CCCCC3)c(=O)[nH]2)CC1
10,7% (inactive),CCn1c(=O)cc(N2CCN(c3ccccc3)CC2)[nH]c1=O
11,13% (inactive),O=c1cc(N2CCN(c3ncccc3Cl)CC2)[nH]c(=O)n1C1CCCCC1
12,5% (inactive),O=c1cc(N2CCCC2)[nH]c(=O)n1C1CCCCC1
13,-10% (inactive),CCn1c(=O)cc(N2CCN(c3cccc(Cl)c3)CC2)[nH]c1=O
14,23% (inactive),O=c1cc(N2CCc3ccccc32)[nH]c(=O)n1C1CCCCC1
15,9% (inactive),O=c1cc(N2CCN(C3CCCCC3)CC2)[nH]c(=O)n1C1CCCCC1
16,5% (inactive),O=c1cc(N2CCN(c3ccccc3C(F)(F)F)CC2)[nH]c(=O)n1C1CCCCC1
17,-95% (inactive),CC(C)Cn1c(=O)cc(N2CCN(c3cccc(C(F)(F)F)c3)CC2)[nH]c1=O
18,-2% (inactive),Cn1c(=O)cc(N2CCN(c3ccc(F)cc3)CC2)[nH]c1=O
19,5% (inactive),COc1ccc(N2CCN(c3cc(=O)n(C4CCCCC4)c(=O)[nH]3)CC2)cc1
20,-3% (inactive),O=c1cc(N2CCN(c3ccccc3)CC2)[nH]c(=O)n1C1CCCCC1
